For test [1], the target named is Calcium/calmodulin-dependent protein kinase kinase 2 (Homo sapiens) (UniProt Q96RR4). The test is described as follows: Inhibition of CAMKKbeta assessed as residual activity at 10 uM by Cherenkov counting relative to control. A digest of the protocol:
(§1)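 Single-point profiling at 10 µM in a panel of 78 protein kinases. Kinase activity is expressed as a percentage relative to control assays without compound.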

Test [2] addresses T1, Dual specificity tyrosine-phosphorylation-regulated kinase 2 (Homo sapiens) (UniProt Q92630).
T1 sequence (whole entry): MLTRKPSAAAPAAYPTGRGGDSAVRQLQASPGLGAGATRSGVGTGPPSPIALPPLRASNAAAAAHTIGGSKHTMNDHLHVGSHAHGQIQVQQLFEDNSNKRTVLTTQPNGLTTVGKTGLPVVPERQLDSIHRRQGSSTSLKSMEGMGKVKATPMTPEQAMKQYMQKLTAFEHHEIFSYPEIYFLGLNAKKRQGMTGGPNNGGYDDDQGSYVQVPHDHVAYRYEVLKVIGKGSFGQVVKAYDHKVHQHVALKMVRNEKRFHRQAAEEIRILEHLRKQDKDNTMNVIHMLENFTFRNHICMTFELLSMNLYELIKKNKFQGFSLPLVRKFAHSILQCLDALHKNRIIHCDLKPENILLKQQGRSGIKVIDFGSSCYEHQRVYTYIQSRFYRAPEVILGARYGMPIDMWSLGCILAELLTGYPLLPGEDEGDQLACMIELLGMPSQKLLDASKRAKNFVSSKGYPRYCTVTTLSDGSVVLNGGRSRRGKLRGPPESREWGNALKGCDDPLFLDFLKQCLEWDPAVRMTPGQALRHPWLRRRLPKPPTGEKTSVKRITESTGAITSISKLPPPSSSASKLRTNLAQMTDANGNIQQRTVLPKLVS
Description: Inhibition of DYRK2 assessed as residual activity at 10 uM by Cherenkov counting relative to control in presence of 50 uM ATP. A digest of the protocol: as §1

For test [3], the target named is 3-phosphoinositide-dependent protein kinase 1 (Homo sapiens) (UniProt O15530). The test is described as follows: Inhibition of PDK1 assessed as residual activity at 10 uM by Cherenkov counting relative to control in presence of 20 uM ATP.
Chain of 3-phosphoinositide-dependent protein kinase 1 (Homo sapiens) (O15530 whole entry, looked up): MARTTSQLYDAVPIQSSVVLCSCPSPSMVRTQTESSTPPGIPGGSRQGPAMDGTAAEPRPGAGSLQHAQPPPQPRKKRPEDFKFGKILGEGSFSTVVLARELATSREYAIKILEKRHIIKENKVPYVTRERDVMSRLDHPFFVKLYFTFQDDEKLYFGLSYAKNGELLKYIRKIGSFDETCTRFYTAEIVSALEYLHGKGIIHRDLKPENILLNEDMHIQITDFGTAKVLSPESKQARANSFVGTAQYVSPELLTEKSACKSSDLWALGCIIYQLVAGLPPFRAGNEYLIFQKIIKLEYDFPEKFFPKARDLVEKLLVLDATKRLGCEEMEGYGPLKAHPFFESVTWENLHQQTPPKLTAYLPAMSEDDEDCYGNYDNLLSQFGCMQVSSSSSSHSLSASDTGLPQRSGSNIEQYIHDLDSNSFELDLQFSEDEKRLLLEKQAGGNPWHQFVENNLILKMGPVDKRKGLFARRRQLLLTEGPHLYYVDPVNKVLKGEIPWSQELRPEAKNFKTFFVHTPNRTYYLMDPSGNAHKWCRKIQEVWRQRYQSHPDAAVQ
For test [4], the target named is Insulin receptor-related protein (Homo sapiens) (UniProt P14616). The test is described as follows: Inhibition of IRR assessed as residual activity at 10 uM by Cherenkov counting relative to control in presence of 5 uM ATP.
Chain of Insulin receptor-related protein (Homo sapiens) (P14616 27-742 limits assumed): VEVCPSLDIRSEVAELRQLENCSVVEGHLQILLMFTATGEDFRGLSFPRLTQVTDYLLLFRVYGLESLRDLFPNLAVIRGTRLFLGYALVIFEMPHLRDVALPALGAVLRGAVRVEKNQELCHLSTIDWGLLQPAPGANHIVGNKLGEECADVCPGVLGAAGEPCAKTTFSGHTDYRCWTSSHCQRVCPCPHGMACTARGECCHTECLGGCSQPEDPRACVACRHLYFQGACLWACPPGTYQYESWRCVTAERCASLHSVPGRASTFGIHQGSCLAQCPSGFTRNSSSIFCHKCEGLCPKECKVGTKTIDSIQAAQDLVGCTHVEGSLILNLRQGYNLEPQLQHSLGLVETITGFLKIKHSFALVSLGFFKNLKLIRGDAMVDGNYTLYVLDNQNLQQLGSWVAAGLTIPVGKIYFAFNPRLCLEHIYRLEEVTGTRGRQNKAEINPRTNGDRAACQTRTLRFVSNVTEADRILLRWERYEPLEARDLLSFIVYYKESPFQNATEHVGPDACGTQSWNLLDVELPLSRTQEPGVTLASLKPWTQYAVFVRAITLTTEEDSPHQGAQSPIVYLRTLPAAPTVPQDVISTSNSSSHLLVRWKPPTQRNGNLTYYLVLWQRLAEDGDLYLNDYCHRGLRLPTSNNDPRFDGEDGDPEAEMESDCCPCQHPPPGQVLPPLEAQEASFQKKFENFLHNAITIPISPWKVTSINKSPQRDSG
Chain of Insulin receptor-related protein (Homo sapiens) (P14616 747-1297 limits assumed): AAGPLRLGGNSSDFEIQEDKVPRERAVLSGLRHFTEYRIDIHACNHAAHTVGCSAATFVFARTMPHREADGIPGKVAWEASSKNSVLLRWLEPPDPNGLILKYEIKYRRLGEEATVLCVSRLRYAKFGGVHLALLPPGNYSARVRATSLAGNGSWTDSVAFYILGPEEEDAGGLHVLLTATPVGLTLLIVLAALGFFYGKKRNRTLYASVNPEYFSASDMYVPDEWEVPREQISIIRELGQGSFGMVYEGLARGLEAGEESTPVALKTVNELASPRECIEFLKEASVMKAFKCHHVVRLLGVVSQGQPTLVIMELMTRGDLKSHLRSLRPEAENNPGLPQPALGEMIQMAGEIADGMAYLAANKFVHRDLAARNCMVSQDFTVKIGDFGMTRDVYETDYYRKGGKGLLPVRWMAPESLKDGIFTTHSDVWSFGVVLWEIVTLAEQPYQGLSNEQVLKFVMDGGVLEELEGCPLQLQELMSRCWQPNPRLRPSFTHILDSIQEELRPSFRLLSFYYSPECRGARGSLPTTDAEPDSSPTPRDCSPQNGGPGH
Test [5] has as its target T2, MAP kinase-activated protein kinase 5 (Homo sapiens) (UniProt Q8IW41).
T2 sequence (whole entry): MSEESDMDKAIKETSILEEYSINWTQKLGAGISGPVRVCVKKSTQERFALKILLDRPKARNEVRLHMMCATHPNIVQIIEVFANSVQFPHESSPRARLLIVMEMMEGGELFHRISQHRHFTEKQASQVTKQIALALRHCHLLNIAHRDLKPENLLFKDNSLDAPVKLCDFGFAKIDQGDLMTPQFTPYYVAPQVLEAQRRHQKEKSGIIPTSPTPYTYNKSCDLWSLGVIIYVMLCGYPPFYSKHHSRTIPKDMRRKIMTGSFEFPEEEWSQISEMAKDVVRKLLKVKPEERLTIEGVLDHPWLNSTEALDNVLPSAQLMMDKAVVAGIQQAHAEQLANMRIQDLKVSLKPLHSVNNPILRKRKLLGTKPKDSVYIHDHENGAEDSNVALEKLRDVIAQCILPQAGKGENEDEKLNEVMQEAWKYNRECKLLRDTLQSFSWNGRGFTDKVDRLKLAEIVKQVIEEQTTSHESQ
The test is described as follows: Inhibition of PRAK assessed as residual activity at 0.1 uM by Cherenkov counting relative to control in presence of 20 uM ATP. A digest of the protocol:
(§2)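 Single-concentration screen at 0.1 μM in a 76-kinase panel. ATP for each kinase was set near its Km for ATP. Residual activity is given as a percentage of control assays without compound, mean of n = 3 ± SD.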

Test [6] concerns the target Mitogen-activated protein kinase 14 (Homo sapiens, UniProt Q16539). Description: Inhibition of p38alpha assessed as residual activity at 0.1 uM by Cherenkov counting relative to control. A digest of the protocol: as §2
Test [7] has as its target Tyrosine-protein kinase CSK (Homo sapiens) (UniProt P41240). Description: Inhibition of CSK assessed as residual activity at 0.1 uM by Cherenkov counting relative to control in presence of 20 uM ATP. Put shortly: (§3)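 Single-concentration screen at 0.1 µM across a panel of 76 protein kinases. Each kinase was run at an ATP concentration approximating its ATP Km. Results are % mean residual activity versus control assays without compound (n = 3 ± SD).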

Test [8] is described as follows: Selectivity ratio of IC50 for recombinant CK1epsilon to IC50 for GST-fused rat CK1delta.
Test [9] has as its target T3, Serine/threonine-protein kinase Sgk1 (Homo sapiens) (UniProt O00141).
T3 sequence (whole entry): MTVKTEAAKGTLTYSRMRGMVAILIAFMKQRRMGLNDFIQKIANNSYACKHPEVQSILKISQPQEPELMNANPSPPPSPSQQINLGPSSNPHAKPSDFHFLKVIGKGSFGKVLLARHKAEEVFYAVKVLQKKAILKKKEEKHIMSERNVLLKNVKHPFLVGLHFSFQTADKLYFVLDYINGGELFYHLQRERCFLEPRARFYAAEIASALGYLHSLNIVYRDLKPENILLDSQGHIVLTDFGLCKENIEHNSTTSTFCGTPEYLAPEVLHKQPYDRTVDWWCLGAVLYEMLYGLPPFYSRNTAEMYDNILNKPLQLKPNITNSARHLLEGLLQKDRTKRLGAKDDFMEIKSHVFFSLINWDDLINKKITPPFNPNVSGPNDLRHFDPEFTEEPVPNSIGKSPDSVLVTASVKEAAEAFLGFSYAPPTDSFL
Description: Inhibition of SGK1 assessed as residual activity at 0.1 uM by Cherenkov counting relative to control in presence of 20 uM ATP. Put shortly:
as §2

In test [10] the target is Mitogen-activated protein kinase 3 (Homo sapiens) (UniProt P27361). Description: Inhibition of ERK1 assessed as residual activity at 0.1 uM by Cherenkov counting relative to control in presence of 5 uM ATP. A digest of the protocol: as §3
The target of test [11] is Ribosomal protein S6 kinase alpha-3 (Homo sapiens) (UniProt P51812). The test is described as follows: Inhibition of RSK2 assessed as residual activity at 0.1 uM by Cherenkov counting relative to control in presence of 50 uM ATP. A digest of the protocol: as §2
Chain of Ribosomal protein S6 kinase alpha-3 (Homo sapiens) (P51812 whole entry): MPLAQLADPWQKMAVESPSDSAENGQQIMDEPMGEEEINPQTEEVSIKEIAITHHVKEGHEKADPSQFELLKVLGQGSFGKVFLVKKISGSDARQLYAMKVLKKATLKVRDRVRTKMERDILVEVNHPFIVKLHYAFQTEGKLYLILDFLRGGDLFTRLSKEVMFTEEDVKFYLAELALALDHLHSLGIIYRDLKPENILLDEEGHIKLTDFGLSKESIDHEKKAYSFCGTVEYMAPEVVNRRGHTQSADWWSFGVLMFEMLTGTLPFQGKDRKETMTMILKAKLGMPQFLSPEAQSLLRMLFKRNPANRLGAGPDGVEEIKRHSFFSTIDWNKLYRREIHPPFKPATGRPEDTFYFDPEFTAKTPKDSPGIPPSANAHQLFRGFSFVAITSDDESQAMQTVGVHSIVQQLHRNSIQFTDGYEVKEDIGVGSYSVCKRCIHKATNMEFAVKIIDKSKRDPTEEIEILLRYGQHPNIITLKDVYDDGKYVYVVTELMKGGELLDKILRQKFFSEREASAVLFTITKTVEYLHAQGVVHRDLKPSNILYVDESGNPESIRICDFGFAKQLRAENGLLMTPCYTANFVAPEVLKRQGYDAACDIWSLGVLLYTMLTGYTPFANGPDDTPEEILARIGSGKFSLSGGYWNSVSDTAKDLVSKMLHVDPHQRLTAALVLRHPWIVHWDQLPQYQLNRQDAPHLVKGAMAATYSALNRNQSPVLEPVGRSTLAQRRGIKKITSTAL
The target in test [12] is Ribosomal protein S6 kinase alpha-5 (Homo sapiens) (UniProt O75582). Description: Inhibition of MSK1 assessed as residual activity at 0.1 uM by Cherenkov counting relative to control in presence of 20 uM ATP. Put shortly:
(§4)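 Single-concentration selectivity screen at 0.1 μM against a panel of 76 protein kinases. Each kinase was run at an ATP level approximating its Km for ATP. Output is mean residual activity as % of the control assay without compound, n = 3 ± SD.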

For test [13], the target named is Dual specificity mitogen-activated protein kinase kinase 1 (Homo sapiens) (UniProt Q02750). Description: Inhibition of MKK1 assessed as residual activity at 0.1 uM by Cherenkov counting relative to control in presence of 5 uM ATP. Put shortly: as §4
Chain of Dual specificity mitogen-activated protein kinase kinase 1 (Homo sapiens) (Q02750 whole entry): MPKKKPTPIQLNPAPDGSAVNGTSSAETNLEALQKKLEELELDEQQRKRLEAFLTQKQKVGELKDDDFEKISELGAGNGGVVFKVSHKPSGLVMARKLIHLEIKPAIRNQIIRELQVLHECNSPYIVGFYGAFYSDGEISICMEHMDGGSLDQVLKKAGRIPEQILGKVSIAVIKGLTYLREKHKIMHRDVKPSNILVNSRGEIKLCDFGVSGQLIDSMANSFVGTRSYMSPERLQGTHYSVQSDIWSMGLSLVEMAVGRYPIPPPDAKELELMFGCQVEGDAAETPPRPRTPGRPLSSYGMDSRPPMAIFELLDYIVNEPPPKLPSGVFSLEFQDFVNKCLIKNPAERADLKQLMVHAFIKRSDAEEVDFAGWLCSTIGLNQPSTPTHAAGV

Each structure is given as a SMILES string.

Chain of Ribosomal protein S6 kinase alpha-5 (Homo sapiens) (O75582 whole entry, looked up): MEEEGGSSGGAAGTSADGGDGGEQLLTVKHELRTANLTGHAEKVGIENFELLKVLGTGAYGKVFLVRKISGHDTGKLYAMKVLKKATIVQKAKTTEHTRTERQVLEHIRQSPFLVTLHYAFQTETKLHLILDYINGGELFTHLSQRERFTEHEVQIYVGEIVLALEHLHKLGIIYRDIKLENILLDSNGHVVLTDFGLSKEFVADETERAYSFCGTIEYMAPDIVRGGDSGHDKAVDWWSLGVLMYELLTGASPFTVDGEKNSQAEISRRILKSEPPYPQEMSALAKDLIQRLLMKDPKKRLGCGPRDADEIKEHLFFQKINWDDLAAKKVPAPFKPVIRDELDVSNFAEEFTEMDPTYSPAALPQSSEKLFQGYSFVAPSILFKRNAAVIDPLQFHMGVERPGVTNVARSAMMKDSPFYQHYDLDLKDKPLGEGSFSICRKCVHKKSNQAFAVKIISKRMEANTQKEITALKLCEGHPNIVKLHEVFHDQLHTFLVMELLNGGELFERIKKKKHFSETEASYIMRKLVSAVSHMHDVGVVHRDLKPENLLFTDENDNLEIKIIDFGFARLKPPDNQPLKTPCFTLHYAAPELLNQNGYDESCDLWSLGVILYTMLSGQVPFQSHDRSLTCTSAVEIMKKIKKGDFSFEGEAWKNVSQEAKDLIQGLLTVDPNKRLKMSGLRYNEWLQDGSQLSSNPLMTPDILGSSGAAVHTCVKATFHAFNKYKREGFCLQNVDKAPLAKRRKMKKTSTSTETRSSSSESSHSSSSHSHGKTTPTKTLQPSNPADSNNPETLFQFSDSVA
Chain of Calcium/calmodulin-dependent protein kinase kinase 2 (Homo sapiens) (Q96RR4 2-588 limits assumed): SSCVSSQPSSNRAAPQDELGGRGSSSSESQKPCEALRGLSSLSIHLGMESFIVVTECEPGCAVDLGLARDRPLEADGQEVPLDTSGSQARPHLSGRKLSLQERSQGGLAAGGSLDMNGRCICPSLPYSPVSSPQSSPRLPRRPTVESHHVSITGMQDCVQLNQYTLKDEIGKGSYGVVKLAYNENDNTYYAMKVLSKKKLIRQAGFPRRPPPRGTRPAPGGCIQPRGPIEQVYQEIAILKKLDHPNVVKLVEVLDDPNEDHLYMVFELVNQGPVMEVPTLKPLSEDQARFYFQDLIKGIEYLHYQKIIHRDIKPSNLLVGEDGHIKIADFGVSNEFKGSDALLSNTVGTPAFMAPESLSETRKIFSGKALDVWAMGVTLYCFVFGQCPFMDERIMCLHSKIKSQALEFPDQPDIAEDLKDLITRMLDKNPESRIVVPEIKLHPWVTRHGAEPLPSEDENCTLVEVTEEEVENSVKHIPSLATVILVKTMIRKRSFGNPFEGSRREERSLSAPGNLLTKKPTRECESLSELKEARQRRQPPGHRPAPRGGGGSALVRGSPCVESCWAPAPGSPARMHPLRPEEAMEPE
Chain of Mitogen-activated protein kinase 14 (Q16539 whole entry): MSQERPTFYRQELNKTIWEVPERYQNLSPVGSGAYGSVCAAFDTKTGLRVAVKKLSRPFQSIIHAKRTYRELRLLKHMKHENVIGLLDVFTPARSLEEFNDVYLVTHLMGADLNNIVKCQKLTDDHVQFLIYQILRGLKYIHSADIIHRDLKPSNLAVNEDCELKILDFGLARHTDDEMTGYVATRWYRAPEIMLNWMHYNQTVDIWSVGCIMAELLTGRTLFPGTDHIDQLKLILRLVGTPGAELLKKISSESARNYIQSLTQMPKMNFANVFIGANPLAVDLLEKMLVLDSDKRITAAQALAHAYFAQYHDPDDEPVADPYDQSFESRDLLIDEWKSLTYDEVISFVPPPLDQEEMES

As for `CC(C)c1noc(-c2ccc(F)cc2)c1-c1ccncc1`, the Activity in [1] amounted to 97%; in test [2] it was 104%; in test [3], 85%; in [4] it was 94%.

Consider `CC(C)c1onc(-c2ccc(F)cc2)c1-c1ccncc1`, for which the Activity in test [1] stood at 99%; in test [2], 101%; in test [3] it was 82%; in test [4], 93%.

As for `COc1ccc(/C=C/C(=O)Nc2cc(-c3[nH]c([S+](C)[O-])nc3-c3ccc(F)cc3)ccn2)c(OC)c1` (stereo unspecified), the Activity in test [5] was 101%; in test [6], 5%; in test [7], 79%; in test [9] it was 87%; in [10], 101%; in test [11], 94%. Besides, the values for the Activity in test [12] and in [13] were 97% and 18%, respectively. In [8], the Ratio IC50 is 41.

Turning to `COc1ccc(/C=C/C(=O)Nc2cc(-c3[nH]c(SC)nc3-c3ccc(F)cc3)ccn2)c(OC)c1`, the Activity was determined as 83% in test [5]; 3% in test [6]; 81% in test [7]; 87% in test [9]; 94% in [10]; 86% in [11]. Besides, the Activity came to 84% in [12] and 27% in test [13]. In addition, the Ratio IC50 in test [8] is 15.
